Source: ChEMBL document CHEMBL1938298, “Synthesis and characterization of [¹²⁵I]2-iodo N-[(S)-{(S)-1-methylpiperidin-2-yl}(phenyl)methyl]3-trifluoromethyl-benzamide as novel imaging probe for glycine transporter 1” (Bioorg Med Chem, 2011)
Activity calls are given as the source filed them. No cut-off for these calls is given here.

Experiments:
[1] = molecular target: T1, Sodium- and chloride-dependent glycine transporter 1 (Rattus norvegicus) (UniProt P28572); test: Binding affinity to GlyT1 in rat brain striatum at 0.03 to 0.04 nM preincubated for 20 mins in binding buffer before compound addition measured after 30 mins by autoradiography in presence of 0.01 mM GlyT1 inhibitor ALX5407 relative to control; type: tissue-based; conditions: tested as the 125I-labelled form
T1 sequence (whole entry): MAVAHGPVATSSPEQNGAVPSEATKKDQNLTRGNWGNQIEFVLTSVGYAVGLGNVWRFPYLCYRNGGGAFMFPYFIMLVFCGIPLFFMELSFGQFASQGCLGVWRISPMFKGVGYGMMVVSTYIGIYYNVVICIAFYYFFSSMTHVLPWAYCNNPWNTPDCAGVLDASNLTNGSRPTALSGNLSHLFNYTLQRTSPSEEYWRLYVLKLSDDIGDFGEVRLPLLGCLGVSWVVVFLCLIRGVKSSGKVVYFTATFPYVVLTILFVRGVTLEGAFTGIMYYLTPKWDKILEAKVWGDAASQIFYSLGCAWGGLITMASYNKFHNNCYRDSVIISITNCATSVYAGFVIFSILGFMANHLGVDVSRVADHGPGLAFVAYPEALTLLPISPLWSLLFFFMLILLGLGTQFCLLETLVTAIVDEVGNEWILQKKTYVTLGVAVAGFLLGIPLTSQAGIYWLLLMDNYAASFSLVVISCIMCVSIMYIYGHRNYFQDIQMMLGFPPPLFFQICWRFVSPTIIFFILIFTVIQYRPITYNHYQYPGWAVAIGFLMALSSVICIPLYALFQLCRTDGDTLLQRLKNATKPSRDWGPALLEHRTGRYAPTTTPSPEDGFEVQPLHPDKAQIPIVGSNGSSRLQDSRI

[2] = tested on: Mus musculus; test: In vivo binding affinity to GlyT1 in ddY mouse brain cerebellum at 33.3 kBq, iv after 60 mins in presence of SSR504734 2 mg/kg, iv administered 15 mins prior to compound administration relative to control; type: functional, organism-based; parameters: dose 2 mg/kg; conditions: tested as the 125I-labelled form
Procedure, shortened: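 Blocking study in male ddY mice (6 weeks, 30–35 g). The blocker (2 mg/kg in 30% DMSO/saline) was injected i.v. 15 min before about 33.3 kBq [125I]tracer i.v.; mice were killed at 30 or 60 min. Brains were divided into cortex, corpus callosum, hippocampus, thalamus, midbrain, medulla and cerebellum, weighed and gamma-counted as % dose/g. Values are mean ± SD, n = 5–6, compared to control by Kruskal–Wallis with Dunn's post-test.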

[3] = tested on: Mus musculus; test: In vivo binding affinity to GlyT1 in ddY mouse brain cerebral cortex at 200 kBq, iv after 60 mins by autoradiography relative to control; type: functional, organism-based; conditions: tested as the 125I-labelled form
Procedure, shortened: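 Ex vivo autoradiography in mice given 200 kBq [125I]tracer i.v. and killed at 60 min. Brains were removed, frozen on dry ice and cut into 20 µm sagittal cryosections, which were exposed to an imaging plate for 7 days. Regional signal was quantified as PSL/mm² (n = 5) and compared to control by Kruskal–Wallis with Dunn's post-test.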

[4] = molecular target: T1, Sodium- and chloride-dependent glycine transporter 1 (Rattus norvegicus); test: Binding affinity to GlyT1 in rat brain corpus callosum at 0.03 to 0.04 nM preincubated for 20 mins in binding buffer before compound addition measured after 30 mins by autoradiography in presence of 1 mM GlyT1 substrate glycine relative to control; type: tissue-based; conditions: tested as the 125I-labelled form
Procedure, shortened: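 Rat brain sagittal sections (20 µm) preincubated 20 min at 25 °C in Tris-HCl buffer pH 7.5 (NaCl, KCl, MgCl2, CaCl2), then 30 min at 25 °C with [125I] tracer (100 kBq, 0.03–0.04 nM) plus competitor (10 µM; glycine 1 or 10 mM). Cold washes, imaging plate 3 days, ROI PSL minus background per mm². % control from ≥triplicate slices, three rats.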

[5] = molecular target: T2, Sodium- and chloride-dependent glycine transporter 1 (Homo sapiens, UniProt P48067); test: Inhibition of GlyT1 in human JAR cells assessed as inhibition of [3H]glycine uptake preincubated for 1 mins measured after 2 hrs by liquid scintillation counting; type: cell-based
T2 sequence (P48067 whole entry): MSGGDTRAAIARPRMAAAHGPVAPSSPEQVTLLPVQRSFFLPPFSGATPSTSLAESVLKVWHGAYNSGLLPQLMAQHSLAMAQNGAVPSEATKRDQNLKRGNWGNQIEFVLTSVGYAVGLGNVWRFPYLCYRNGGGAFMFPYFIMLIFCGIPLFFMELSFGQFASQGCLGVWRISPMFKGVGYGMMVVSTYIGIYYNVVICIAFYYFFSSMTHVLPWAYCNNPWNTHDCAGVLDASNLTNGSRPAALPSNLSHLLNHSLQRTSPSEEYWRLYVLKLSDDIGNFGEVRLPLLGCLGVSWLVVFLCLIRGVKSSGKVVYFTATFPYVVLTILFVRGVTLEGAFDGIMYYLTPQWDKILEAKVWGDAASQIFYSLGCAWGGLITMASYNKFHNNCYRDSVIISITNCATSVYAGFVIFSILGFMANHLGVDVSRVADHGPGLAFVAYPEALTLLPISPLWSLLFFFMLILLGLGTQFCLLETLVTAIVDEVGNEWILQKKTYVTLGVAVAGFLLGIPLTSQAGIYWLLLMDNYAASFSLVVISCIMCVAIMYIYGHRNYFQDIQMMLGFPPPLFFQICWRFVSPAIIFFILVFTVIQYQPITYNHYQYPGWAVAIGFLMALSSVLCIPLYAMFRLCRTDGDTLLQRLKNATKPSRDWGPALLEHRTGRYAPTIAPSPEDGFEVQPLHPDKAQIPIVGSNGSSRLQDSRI
Procedure, shortened: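 [3H]glycine (final 10 µM) was added for 2 h at room temperature; nonspecific uptake was defined with 10 mM glycine. Cells were lysed in NaOH and counted by liquid scintillation. IC50 values are from at least three measurements, mean ± SEM.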

[6] = tested on: Lung; test: Drug uptake in ddY mouse lung at 11.1 kBq, iv after 5 min by gamma counting; type: ADME, organism-based; conditions: in vivo
Procedure, shortened: (§1)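 Male ddY mice (6 weeks, 30–35 g) were given about 11.1 kBq of [125I]tracer in 0.1 mL i.v. via the tail vein. At each time point the animals were killed and organs dissected, weighed and gamma-counted. Uptake is expressed as % injected dose per gram of tissue, mean ± SD, n = 5–6.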

[7] = tested on: Nucleic Acid; test: Ratio of drug level in brain to blood in ddY mouse at 11.1 kBq, iv after 5 min by gamma counting; type: ADME, organism-based
[8] = tested on: Stomach; test: Drug uptake in ddY mouse stomach at 11.1 kBq, iv after 15 min by gamma counting; type: ADME, organism-based; conditions: in vivo; procedure, shortened: as §1
[9] = tested on: Pancreas; test: Drug uptake in ddY mouse pancreas at 11.1 kBq, iv after 0.5 min by gamma counting; type: ADME, organism-based; conditions: in vivo; procedure, shortened: as §1
[10] = tested on: Heart; test: Drug uptake in ddY mouse heart at 11.1 kBq, iv after 180 min by gamma counting; type: ADME, organism-based; conditions: in vivo, 3 h
Procedure, shortened: (§2)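 Male ddY mice (6 weeks, 30–35 g) received about 11.1 kBq [125I]tracer in 0.1 mL i.v. via tail vein. Killed at set times, organs dissected and weighed, radioactivity gamma counted. Reported as % injected dose/g tissue, mean ± SD, n = 5–6.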

[11] = tested on: Brain; test: Drug uptake in ddY mouse brain at 11.1 kBq, iv after 60 min by gamma counting; type: ADME, organism-based; conditions: in vivo, 1 h; procedure, shortened: as §2

Activity [1] | Activity [4] | IC50 [5] | Drug uptake [6] | Ratio [7] | Drug uptake [8] | Drug uptake [9] | Drug uptake [10] | Drug uptake [11] | SMILES | Activity [2] | Activity [3]
46.7% | 94.1% | 2.35 nM | – | – | – | – | – | – | CN1CCCC[C@H]1[C@@H](NC(=O)c1cccc(C(F)(F)F)c1I)c1ccccc1 | inactive | inactive
– | – | – | 19.3 % ID/g | 1.57 | 5.22 % ID/g | 1.18 % ID/g | 1.79 % ID/g | 1.85 % ID/g | CN1CCCC[C@H]1[C@@H](NC(=O)c1cccc(C(F)(F)F)c1[125I])c1ccccc1 | – | –
